# From ChEMBL document CHEMBL1123363, “(5-Amino-1,3-dimethyl-1H-pyrazol-4-yl)(2-fluorophenyl)methanones . A series of novel potential antipsychotic agents” (J Med Chem, 1986)
# The source made the active and inactive calls. The calls are words filed in the database; no cut-off is given here.
# Assays:
# [1] = target: Dopamine receptor; assay: Binding affinity for dopamine receptor in rat striatal membrane using [3H]haloperidol as radioligand; type: cell membranes, Striatum
# Procedure, shortened: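 Nonspecific binding defined with (+)-butaclamol at 0.1 μM final. IC50 fitted by nonlinear curve fit from four or five concentrations in triplicate.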
# [2] = organism: Mus musculus; assay: Ability to inhibit locomotor activity using ataxia test.; type: functional; conditions: read-out: MED
# Procedure, shortened: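 Male Swiss–Webster mice (20–30 g, unfasted), nine per dose in groups of three, dosed ip in 0.2% methocel (dose as parent compound) 1 h before testing. Ataxia was scored first on an inverted screen over 60 s as % of mice falling. […] ED50 from at least three doses.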
# [3] = test system: Rattus norvegicus; assay: Suppression of conditional avoidance after peroral administration; type: functional; conditions: po
# Procedure, shortened: (§1)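 Fasted male Wistar rats (150–250 g) were trained to jump to a platform at a buzzer to avoid grid shock (1.1 mA/s). After oral dosing they were tested every 20 min for 6 h over 19 trials, 10 rats per dose, each rat used once. Peak effect was the mean of the four consecutive trials with the largest effect, computed from response latency. ED50 read graphically from at least three doses.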
# [4] = organism: Rattus norvegicus; assay: Compound was tested for its potential to produce clonic seizures in rats; + indicates that they are causing seizures; type: functional, organism-based
# Procedure, shortened: (§2)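 Any sign of seizure marked the compound as seizure-causing; the outcome was not quantified.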
# [5] = test system: Mus musculus; assay: Compound was tested for inhibition of apomorphine-induced climbing in mice after intraperitoneal administration; type: functional; conditions: ip
# Procedure, shortened: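 Male Swiss–Webster mice (25–35 g), ten per dose, acclimated 30 min in cylindrical cages, dosed ip, then given apomorphine 3 mg/kg sc 1 h later. Climbing scored in 30-s tests every 5 min for 30 min, starting 15 min after apomorphine. At least three doses; ED50 by nonlinear regression.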
# [6] = Compound was tested for inhibition of extrapyramidal side effect test in cebus monkey; type: functional; conditions: read-out: MED
# Procedure, shortened: (§3)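 Groups of three to six were then dosed by gavage and observed hourly for 6–8 h for dystonia or dyskinesia. Any unequivocal sign counted as a positive response. Minimal effective dose was determined in at least three animals.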
# [7] = Inhibition of sidman avoid in squirrel monkeys after peroral administration; type: functional; conditions: po
# Procedure, shortened: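 Mature squirrel monkeys, trained on a modified Sidman avoidance lever schedule, were dosed orally and tested in 6-h sessions. Inhibition was expressed as % of each animal's own nondrug responding. At least three doses were given to four animals, with sessions at least 1 week apart. ED50 from nonlinear regression.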
# [8] = test system: Rattus norvegicus; assay: The compound was tested for inhibition of conditional avoid in rats after peroral administration; type: functional; conditions: po; procedure, shortened: as §1
# [9] = test system: Rattus norvegicus; assay: Compound was tested for serum prolactin assay method in rats at 1 mg/kg dose after peroral administration; type: functional; conditions: route oral
# Procedure, shortened: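 Seven-week-old male Sprague–Dawley rats, five per group, were dosed orally and killed by decapitation 1 h later. Serum prolactin from trunk blood was measured by radioimmunoassay with [125I]-PRL and expressed as % of control (mean ± SEM).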
# [10] = test system: Rattus norvegicus; assay: Antagonized affect on the accumulation of the brain dopamine induced by butyrolactone (GBL) at 10 mg/kg after intraperitoneal administration; type: functional; design: scale not given: the % may be the effect or the level left
# [11] = target: T1, Beta-2 adrenergic receptor (Rattus norvegicus, UniProt P10608); assay: (§4) Binding affinity against beta-2 adrenergic receptor in rat brain using [3H]DHA; type: tissue-based
# Procedure, shortened: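 β2 sites in rat cerebellum membranes (male Long-Evans, 150–250 g) with [3H]dihydroalprenolol at 0.5 nM final. (-)-Alprenolol at 1 μM final defined the reference. IC50 from four or five concentrations by nonlinear curve fit.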
# [12] = test system: Rattus norvegicus; assay: Compound was tested for its affect on the accumulation of the dopamine metabolite homovanillic acid (HAV) in the rat striatum at 1 mg/kg dose after peroral administration; type: functional; conditions: route oral
# Procedure, shortened: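 Male Long–Evans rats were dosed orally and decapitated 2 h later. Striatal HVA was isolated on Sephadex G-10 and measured spectrofluorometrically, expressed as % control ± SEM.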
# [13] = target: Beta-1 adrenergic receptor (Rattus norvegicus, UniProt P18090); assay: Binding affinity against beta-1 adrenergic receptor in rat brain using [3H]DHA; type: tissue-based
# Procedure, shortened: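 β1 binding was run on rat cerebral cortex membranes from male Long–Evans rats (150–250 g) with [3H]dihydroalprenolol at 0.5 nM final. Nonspecific binding was defined with (−)-alprenolol at 1 μM final. IC50 from four or five concentrations by nonlinear curve fit.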
# [14] = organism: Rattus norvegicus; assay: Compound was tested for its potential to produce clonic seizures in rats; + indicates compound is causing seizures; type: functional, organism-based; procedure, shortened: as §2
# [15] = Binding affinity against […] in rat striatal membrane using [3H]haloperidol
# [16] = target: Adenylate cyclase; assay: The compound was tested for adenylate cyclase activity in rat corpus striatum; type: tissue-based
# Procedure, shortened: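 Striatal homogenates from male Long–Evans rats (200–300 g). Test substance concentration varied with dopamine held at 20 μM. Cyclic AMP formed was measured by radioimmunoassay, in triplicate.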
# [17] = test system: Rattus norvegicus; assay: Antagonized affect on the accumulation of the brain dopamine induced by butyrolactone (GBL) at 5 mg/kg after intraperitoneal administration; type: functional; design: scale not given: the % may be the effect or the level left
# [18] = target: T1, Beta-2 adrenergic receptor; assay: as §4; type: tissue-based; remark: listed apart in the source
# Procedure, shortened: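 β2 binding on rat cerebellum membranes (male Long–Evans rats, 150–250 g) with [3H]dihydroalprenolol, 0.5 nM final. Nonspecific binding defined with (-)-alprenolol, 1 μM final. IC50 from four or five concentrations by nonlinear curve fit.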
# [19] = Compound was tested for inhibition of sidman avoid in squirrel monkeys after peroral administration; conditions: Saimiri, po
# [20] = test system: Mus musculus; assay: Compound was tested for inhibition of locomotor activity and ataxia in mice after intraperitoneal administration; type: functional; conditions: ip
# Procedure, shortened: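 Unfasted male Swiss–Webster mice (20–30 g), nine per dose in groups of three, given compound ip in 0.2% methocel 1 h before testing. Ataxia assessed by 60-s inverted screen test, then photocell actophotometer locomotion recorded over 60 min as percent inhibition versus vehicle. At least three doses.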
# [21] = Extrapyramidal side effect test in cebus monkey; type: functional; conditions: read-out: MED; procedure, shortened: as §3
# [22] = test system: Canis familiaris; assay: Compound was tested for inhibition of emesis test in dogs administered perorally; antiemetic; type: functional, organism-based; conditions: Canis lupus familiaris
# [23] = test system: Rattus norvegicus; assay: Compound was tested for inhibition of conditional avoid in rats after peroral administration; type: functional; conditions: po
# Procedure, shortened: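 Fasted male Wistar rats (150–250 g) trained to jump to a platform at a buzzer to avoid grid shock (1.1 mA/s). After oral dosing, tested every 20 min for 6 h over 19 trials, 10 rats per dose. Peak effect from four consecutive trials using response latency. ED50 read graphically from at least three doses.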
# T1 sequence (P10608 whole entry): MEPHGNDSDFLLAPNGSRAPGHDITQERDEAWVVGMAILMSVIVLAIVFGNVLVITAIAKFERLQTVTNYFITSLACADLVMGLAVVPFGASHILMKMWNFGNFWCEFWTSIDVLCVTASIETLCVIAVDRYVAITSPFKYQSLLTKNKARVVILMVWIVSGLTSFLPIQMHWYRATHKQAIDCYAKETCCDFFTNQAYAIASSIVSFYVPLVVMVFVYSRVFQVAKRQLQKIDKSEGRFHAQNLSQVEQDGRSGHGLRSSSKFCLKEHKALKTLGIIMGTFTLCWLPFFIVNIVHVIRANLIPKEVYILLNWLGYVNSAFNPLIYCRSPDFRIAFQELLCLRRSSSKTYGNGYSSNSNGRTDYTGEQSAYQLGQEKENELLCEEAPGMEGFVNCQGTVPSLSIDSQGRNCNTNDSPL
# Sequence of Beta-1 adrenergic receptor (P18090 whole entry): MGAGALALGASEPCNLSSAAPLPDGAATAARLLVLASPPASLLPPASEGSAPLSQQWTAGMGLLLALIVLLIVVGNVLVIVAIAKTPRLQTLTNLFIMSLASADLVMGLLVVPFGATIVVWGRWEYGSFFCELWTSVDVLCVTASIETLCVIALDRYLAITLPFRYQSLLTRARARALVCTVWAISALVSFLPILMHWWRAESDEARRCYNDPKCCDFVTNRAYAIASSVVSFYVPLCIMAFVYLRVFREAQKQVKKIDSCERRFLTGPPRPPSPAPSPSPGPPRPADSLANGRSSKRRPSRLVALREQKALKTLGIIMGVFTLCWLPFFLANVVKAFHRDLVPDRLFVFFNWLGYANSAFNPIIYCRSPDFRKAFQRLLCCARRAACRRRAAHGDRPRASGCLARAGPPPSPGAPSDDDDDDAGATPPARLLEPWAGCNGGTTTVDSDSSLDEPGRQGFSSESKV
compound,measurement,setting,value
Cc1nn(C)c(NC(=O)CN2CCCCC2)c1C(=O)c1ccccc1F,IC50,[1],> 10 µM
same,minimal effective dose,[2],30 mg/kg
same,ED50,[3],> 100 mg/kg
Cc1nn(C)c(NC(=O)C(Cl)Cl)c1C(=O)c1ccccc1F,minimal effective dose,[2],30 mg/kg
same,Clonic seizures,[4],causing seizures
CSc1ccc2c(c1)N(CCC1CCCCN1C)c1ccccc1S2 (stereo not given) [THIORIDAZINE],ED50,[5],3.4 mg/kg
same,minimal effective dose,[6],2.5 mg/kg
same,ED50,[7],4.3 mg/kg
same,ED50,[8],5.8 mg/kg
Cc1nn(C)c(NC(=O)CCN2CCCC2)c1C(=O)c1ccccc1F,IC50,[1],> 10 µM
same,minimal effective dose,[2],100 mg/kg
same,ED50,[3],15 mg/kg
Cc1nn(C)c(NC(=O)CNCCN2CCCCC2)c1C(=O)c1ccccc1F,IC50,[1],> 10 µM
same,minimal effective dose,[2],30 mg/kg
same,ED50,[3],38 mg/kg
CC(C)C[C@H]1C(=O)N2CCC[C@H]2[C@]2(O)O[C@](NC(=O)[C@@H]3C=C4c5cccc6[nH]c(Br)c(c56)C[C@H]4N(C)C3)(C(C)C)C(=O)N12 [BROMOCRIPTINE],Control,[9],32.7%
same,Control,[10],82.4%
O=C(CCCN1CCC(O)(c2ccc(Cl)cc2)CC1)c1ccc(F)cc1 [HALOPERIDOL],IC50,[11],> 10 µM
same,Control,[9],224%
same,Control,[12],348.9%
same,IC50,[13],> 10 µM
Cc1nn(C)c(NC(=O)CNCCCN(C)C)c1C(=O)c1ccccc1F,IC50,[1],> 10 µM
same,minimal effective dose,[2],80 mg/kg
same,ED50,[3],56 mg/kg
CC(=O)Nc1c(C(=O)c2ccccc2F)c(C)nn1C,Clonic seizures,[14],causing seizures
same,minimal effective dose,[2],30 mg/kg
Cc1nn(C)c(NC(=O)CNCCCN2CCCC(C)C2)c1C(=O)c1ccccc1F (stereo not given),IC50,[1],> 10 µM
same,minimal effective dose,[2],100 mg/kg
same,ED50,[3],100 mg/kg
Cc1nn(C)c(NC(=O)CNCCCN2CCC(C)CC2)c1C(=O)c1ccccc1F,IC50,[1],> 10 µM
same,minimal effective dose,[2],100 mg/kg
Cc1nn(C)c(NC(=O)CNCCCN2CCCCC2)c1C(=O)c1ccccc1F,IC50,[1],> 10 µM
same,minimal effective dose,[2],100 mg/kg
same,ED50,[3],16 mg/kg
Cc1nn(C)c(NC(=O)CN2CCCC2)c1C(=O)c1ccccc1F,IC50,[1],> 10 µM
same,minimal effective dose,[2],30 mg/kg
same,ED50,[3],48 mg/kg
Cc1nn(C)c(NC(=O)CN(C)CCCN2CCCCC2C)c1C(=O)c1ccccc1F (stereo not given),IC50,[1],> 10 µM
same,minimal effective dose,[2],30 mg/kg
same,ED50,[3],21 mg/kg
Cc1nn(C)c(NC(=O)CNCCCNC(C)(C)C)c1C(=O)c1ccccc1F,minimal effective dose,[2],30 mg/kg
same,ED50,[3],46 mg/kg
same,IC50,[15],> 10 µM
Cc1nn(C)c(N(C)C(=O)CNCCCN2CCCCC2C)c1C(=O)c1ccccc1F (stereo not given),IC50,[1],> 10 µM
same,minimal effective dose,[2],> 100 mg/kg
same,ED50,[3],> 100 mg/kg
CNc1c(C(=O)c2ccccc2F)c(C)nn1C,Clonic seizures,[14],causing seizures
same,minimal effective dose,[2],30 mg/kg
Cc1nn(C)c(NC(=O)CNCCN(C(C)C)C(C)C)c1C(=O)c1ccccc1F,IC50,[1],> 10 µM
same,minimal effective dose,[2],100 mg/kg
same,ED50,[3],71 mg/kg
Cc1nn(C)c(NC(=O)CN2CCC(c3ccccc3)CC2)c1C(=O)c1ccccc1F,IC50,[1],> 10 µM
same,minimal effective dose,[2],30 mg/kg
same,ED50,[3],100 mg/kg
Cc1nn(C)c(NC(=O)C(C)N2CCCC2)c1C(=O)c1ccccc1F (stereo not given),IC50,[1],> 10 µM
same,minimal effective dose,[2],100 mg/kg
same,ED50,[3],> 100 mg/kg
Cc1nn(C)c(NC(=O)C(F)(F)F)c1C(=O)c1ccccc1F,Clonic seizures,[14],causing seizures
same,minimal effective dose,[2],< 10 mg/kg
Cc1nn(C)c(N(C)S(C)(=O)=O)c1C(=O)c1ccccc1F,Clonic seizures,[14],causing seizures
same,minimal effective dose,[2],> 90 mg/kg
Cc1nn(C)c(NC(=O)C(C)(C)N2CCCC2)c1C(=O)c1ccccc1F,IC50,[1],> 10 µM
same,minimal effective dose,[2],> 100 mg/kg
same,ED50,[3],> 56 mg/kg
Cc1nn(C)c(NC(=O)CN2CCC3(CC2)C(=O)NCN3c2ccccc2)c1C(=O)c1ccccc1F,IC50,[1],> 10 µM
same,minimal effective dose,[2],100 mg/kg
same,ED50,[3],15.5 mg/kg
OCCN1CCN(CCCN2c3ccccc3Sc3ccc(C(F)(F)F)cc32)CC1 [FLUPHENAZINE],IC50,[16],0.08 µM
CN1CCc2cccc3c2[C@H]1Cc1ccc(O)c(O)c1-3 [APOMORPHINE],Control,[17],75%
CCCNc1c(C(=O)c2ccccc2F)c(C)nn1C,Clonic seizures,[14],causing seizures
same,minimal effective dose,[2],< 10 mg/kg
Cc1nn(C)c(N(C)C(=O)C(F)(F)F)c1C(=O)c1ccccc1F,Clonic seizures,[14],causing seizures
same,minimal effective dose,[2],> 100 mg/kg
CN1CCN(C2=Nc3cc(Cl)ccc3Nc3ccccc32)CC1 [CLOZAPINE],IC50,[18],> 10 µM
same,ED50,[5],10 mg/kg
same,ED50,[19],4.1 mg/kg
same,ED50,[20],5.65 mg/kg
same,minimal effective dose,[21],> 30 mg/kg
same,MED,[22],Active
same,ED50,[23],22 mg/kg
